What is called pIC50 is the IC50 on a negative log10 scale, so that one unit is a factor of ten. Higher therefore signals a low IC50. By clearance is commonly meant the volume of plasma or blood freed of the substance per unit of time. Higher therefore signals a high capacity for elimination.

Each structure is given as a SMILES string. pIC50: −log10 of the molar value. Active and inactive are the calls of the source. The rule behind the calls is not given here. A value given as a limit tells only on which side of the number the result lay.

The results in this text go back to ChEMBL document CHEMBL5649170, “Sustained microglial depletion with CSF1R inhibitor impairs parenchymal plaque development in an Alzheimer's disease model” (Nat Commun, 2019).

A short description of series [1]: Drug concentration in wildtype mouse plasma at 600 ppm administered as rodent chow starting from 1.5 months and measured after 5 months. The series is classed as ADME, cell-free. The conditions noted are these: route po, time 3.5 months. The method in brief: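 WT or 5xFAD mice were fed PLX3397 in AIN-76A chow at 600 ppm or 75 ppm from 1.5 to 5 months of age. Terminal brain and plasma drug concentrations were determined at study end.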

Series [2] deals with T1, Macrophage colony-stimulating factor 1 receptor (Mus musculus) (UniProt P09581).
T1 sequence (whole entry): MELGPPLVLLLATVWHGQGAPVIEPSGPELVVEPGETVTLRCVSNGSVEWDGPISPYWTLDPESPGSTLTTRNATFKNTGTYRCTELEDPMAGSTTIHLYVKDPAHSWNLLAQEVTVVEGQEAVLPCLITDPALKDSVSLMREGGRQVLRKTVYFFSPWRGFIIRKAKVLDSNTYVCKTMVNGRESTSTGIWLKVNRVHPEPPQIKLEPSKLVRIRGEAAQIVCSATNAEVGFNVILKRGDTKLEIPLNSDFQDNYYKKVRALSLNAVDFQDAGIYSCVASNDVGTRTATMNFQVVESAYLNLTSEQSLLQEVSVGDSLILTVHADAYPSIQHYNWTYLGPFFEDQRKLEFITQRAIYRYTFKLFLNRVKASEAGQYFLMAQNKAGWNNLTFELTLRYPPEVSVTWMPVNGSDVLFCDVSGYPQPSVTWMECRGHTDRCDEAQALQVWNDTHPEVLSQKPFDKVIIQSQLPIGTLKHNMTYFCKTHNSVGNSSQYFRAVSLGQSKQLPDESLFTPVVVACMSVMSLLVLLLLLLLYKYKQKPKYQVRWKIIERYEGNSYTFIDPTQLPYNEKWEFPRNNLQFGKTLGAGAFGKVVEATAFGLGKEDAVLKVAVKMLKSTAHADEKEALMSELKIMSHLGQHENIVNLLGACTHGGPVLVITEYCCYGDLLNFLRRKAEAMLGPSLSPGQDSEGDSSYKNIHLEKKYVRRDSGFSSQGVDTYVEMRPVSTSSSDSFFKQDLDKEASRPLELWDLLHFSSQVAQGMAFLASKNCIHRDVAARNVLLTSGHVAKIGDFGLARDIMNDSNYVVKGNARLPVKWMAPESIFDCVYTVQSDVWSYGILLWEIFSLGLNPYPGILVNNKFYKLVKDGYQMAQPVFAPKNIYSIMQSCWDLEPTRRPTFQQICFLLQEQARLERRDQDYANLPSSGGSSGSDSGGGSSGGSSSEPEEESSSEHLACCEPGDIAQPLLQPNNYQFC
The experiment in a line: In vivo inhibition of CSF1R in 5XFAD mouse assessed as reduction in plaque pathology in […] cortex at 600 ppm administered as rodent chow starting from 1.5 months and measured after 5 months by immunolabeling based confocal microscopic analysis. The conditions noted are these: route po, time 3.5 months.

Series [3] addresses RAC-alpha serine/threonine-protein kinase (Homo sapiens, UniProt P31749). The series is described as follows: Inhibition of AKT1 (unknown origin).
Series [4] deals with Cyclin-dependent kinase 5/CDK5 activator 1 (Homo sapiens, UniProt Q00535). The series is described as follows: Inhibition of CDK5_p25 (unknown origin). The format is protein-complex assay.
Chain of Cyclin-dependent kinase 5/CDK5 activator 1 (Q00535 whole entry, canonical isoform): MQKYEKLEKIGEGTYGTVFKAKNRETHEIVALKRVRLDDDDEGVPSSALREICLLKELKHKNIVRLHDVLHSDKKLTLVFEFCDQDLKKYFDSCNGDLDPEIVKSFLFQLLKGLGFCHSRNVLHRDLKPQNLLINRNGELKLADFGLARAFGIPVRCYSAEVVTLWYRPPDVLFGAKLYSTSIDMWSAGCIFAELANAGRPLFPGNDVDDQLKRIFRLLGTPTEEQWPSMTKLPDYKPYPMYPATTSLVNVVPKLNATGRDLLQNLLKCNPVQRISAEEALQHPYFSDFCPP
Chain of Cyclin-dependent kinase 5/CDK5 activator 1 (Q15078 whole entry, further chain, canonical isoform): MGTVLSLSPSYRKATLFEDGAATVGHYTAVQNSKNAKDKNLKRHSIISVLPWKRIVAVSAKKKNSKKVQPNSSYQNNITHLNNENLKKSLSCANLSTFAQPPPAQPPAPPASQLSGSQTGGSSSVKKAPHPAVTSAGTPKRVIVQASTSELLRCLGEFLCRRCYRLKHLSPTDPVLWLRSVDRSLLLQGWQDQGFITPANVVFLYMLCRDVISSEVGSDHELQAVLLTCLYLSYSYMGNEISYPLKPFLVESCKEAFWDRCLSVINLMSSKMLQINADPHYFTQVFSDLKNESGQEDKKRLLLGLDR
Series [5] deals with Casein kinase I isoform delta (Homo sapiens, UniProt P48730). The series is described as follows: Inhibition of CSNK1D (unknown origin).
Chain of Casein kinase I isoform delta (P48730 whole entry, canonical isoform): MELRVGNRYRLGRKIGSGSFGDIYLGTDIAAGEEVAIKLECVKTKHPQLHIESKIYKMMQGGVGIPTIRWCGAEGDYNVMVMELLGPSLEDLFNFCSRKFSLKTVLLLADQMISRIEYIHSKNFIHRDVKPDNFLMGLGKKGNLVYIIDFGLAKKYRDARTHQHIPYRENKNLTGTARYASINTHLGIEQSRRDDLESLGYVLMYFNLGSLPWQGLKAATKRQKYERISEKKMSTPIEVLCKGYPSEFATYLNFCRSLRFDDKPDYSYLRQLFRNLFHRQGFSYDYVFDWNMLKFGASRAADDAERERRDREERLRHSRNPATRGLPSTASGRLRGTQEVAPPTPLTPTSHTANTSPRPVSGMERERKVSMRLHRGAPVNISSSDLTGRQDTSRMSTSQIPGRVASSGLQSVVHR
Another series addresses Ephrin type-A receptor 8 (Homo sapiens, UniProt P29322). The experiment in a line: Inhibition of EPHA8 (unknown origin).
The target of series [6] is Maternal embryonic leucine zipper kinase (Homo sapiens, UniProt Q14680). The experiment in a line: Inhibition of MELK (unknown origin).
Chain of Maternal embryonic leucine zipper kinase (Q14680 whole entry): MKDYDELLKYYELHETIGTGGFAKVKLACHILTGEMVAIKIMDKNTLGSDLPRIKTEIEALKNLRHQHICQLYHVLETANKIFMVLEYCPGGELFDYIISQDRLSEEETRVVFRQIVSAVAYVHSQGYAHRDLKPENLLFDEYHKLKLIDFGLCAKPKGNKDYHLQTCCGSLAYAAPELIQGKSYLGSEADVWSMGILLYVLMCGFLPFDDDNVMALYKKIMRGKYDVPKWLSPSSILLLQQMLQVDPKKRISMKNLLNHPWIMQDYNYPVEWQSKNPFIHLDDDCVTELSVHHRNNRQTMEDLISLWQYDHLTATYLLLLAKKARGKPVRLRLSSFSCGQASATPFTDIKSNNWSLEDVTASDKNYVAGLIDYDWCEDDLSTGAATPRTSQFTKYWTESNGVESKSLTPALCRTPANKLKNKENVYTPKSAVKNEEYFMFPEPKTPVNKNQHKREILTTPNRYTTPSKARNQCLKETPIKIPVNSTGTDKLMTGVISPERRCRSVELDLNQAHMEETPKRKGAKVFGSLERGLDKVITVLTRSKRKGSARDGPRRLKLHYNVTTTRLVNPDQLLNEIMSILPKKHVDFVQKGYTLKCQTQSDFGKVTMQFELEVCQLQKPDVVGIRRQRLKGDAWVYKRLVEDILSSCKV
The target of series [7] is Tyrosine-protein kinase Mer (Homo sapiens, UniProt Q12866). The series is described as follows: Inhibition of MERTK (unknown origin).
Series [8] deals with BDNF/NT-3 growth factors receptor (Homo sapiens, UniProt Q16620). The series is described as follows: Inhibition of NTRK2 (unknown origin).
Chain of BDNF/NT-3 growth factors receptor (Q16620 whole entry): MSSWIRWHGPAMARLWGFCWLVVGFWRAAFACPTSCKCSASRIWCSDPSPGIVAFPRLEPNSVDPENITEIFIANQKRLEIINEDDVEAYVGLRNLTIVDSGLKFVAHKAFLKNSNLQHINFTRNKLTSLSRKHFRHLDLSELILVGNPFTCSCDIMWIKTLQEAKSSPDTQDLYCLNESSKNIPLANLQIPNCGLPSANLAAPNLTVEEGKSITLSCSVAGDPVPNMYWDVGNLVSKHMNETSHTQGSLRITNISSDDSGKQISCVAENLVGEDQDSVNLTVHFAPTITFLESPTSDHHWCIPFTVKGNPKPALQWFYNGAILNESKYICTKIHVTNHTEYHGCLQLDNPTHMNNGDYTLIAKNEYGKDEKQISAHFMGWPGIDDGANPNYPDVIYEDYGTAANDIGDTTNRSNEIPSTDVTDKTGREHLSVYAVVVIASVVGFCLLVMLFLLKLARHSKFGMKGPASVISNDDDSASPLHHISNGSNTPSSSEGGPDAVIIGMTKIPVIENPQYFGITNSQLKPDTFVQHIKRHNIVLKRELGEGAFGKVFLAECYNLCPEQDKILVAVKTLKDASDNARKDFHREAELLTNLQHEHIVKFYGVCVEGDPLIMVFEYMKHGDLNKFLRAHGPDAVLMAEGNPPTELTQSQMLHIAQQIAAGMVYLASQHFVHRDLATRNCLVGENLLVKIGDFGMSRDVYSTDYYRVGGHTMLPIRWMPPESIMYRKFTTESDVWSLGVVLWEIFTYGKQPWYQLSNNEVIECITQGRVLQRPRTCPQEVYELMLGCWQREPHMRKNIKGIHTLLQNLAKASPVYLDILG
For series [9], the target named is Proto-oncogene tyrosine-protein kinase receptor Ret (Homo sapiens, UniProt P07949, V804L). The series is described as follows: Inhibition of RET V804L mutant (unknown origin).
Chain of Proto-oncogene tyrosine-protein kinase receptor Ret (P07949 29-1114 V804L limits assumed): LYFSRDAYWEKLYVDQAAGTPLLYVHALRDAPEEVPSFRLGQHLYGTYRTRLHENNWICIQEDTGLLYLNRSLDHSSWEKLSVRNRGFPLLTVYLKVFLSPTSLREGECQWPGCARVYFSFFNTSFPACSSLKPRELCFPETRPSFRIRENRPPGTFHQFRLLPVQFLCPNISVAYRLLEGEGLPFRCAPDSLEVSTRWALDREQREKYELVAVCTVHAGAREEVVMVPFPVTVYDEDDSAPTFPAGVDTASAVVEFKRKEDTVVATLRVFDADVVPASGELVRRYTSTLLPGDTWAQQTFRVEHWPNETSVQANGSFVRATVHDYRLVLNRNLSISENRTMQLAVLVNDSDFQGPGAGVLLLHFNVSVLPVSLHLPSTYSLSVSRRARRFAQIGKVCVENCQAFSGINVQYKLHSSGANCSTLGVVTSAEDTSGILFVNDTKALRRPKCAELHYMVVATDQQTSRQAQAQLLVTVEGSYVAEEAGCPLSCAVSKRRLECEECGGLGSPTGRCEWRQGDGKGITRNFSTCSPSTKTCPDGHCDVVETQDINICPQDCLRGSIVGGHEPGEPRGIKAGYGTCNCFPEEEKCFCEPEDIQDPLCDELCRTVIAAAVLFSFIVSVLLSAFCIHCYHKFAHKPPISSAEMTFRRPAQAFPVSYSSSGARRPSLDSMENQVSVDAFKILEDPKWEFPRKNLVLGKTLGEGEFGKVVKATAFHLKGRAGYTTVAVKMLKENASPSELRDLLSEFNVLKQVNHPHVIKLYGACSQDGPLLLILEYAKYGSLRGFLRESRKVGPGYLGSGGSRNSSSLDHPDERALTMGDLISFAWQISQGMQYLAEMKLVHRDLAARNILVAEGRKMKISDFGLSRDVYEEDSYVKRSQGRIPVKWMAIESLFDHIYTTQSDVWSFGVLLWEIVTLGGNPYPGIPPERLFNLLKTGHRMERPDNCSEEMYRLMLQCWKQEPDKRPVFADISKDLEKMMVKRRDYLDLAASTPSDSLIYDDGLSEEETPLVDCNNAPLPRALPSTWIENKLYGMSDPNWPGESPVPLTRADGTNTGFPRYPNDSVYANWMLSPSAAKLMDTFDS
Series [10] is described as follows: Clearance in dog at 1.00 mg/kg, iv administered as single dose. The series is classed as ADME, organism-based, Canis lupus familiaris. The note with it: in vivo.
The test system of series [11] is Mus musculus. The series is described as follows: Antialzheimer activity in 5XFAD mouse assessed as number of open arm entries at 1200 ppm administered as rodent chow for 10 to 24 weeks by Elevated plus maze test (reference value: 10 to 33). The series is classed as functional. The note with it: route po, time 10-24 weeks.
Series [12] deals with Mus musculus. The experiment in a line: Antialzheimer activity in 5XFAD mouse assessed as number of entries to perimeter zone at 1200 ppm administered as rodent chow for 10 to 24 weeks by Open field test (reference value: 22 to 55). The series is classed as functional. The note with it: route po, time 10-24 weeks.
Series [13] has as its system Mus musculus. The series is described as follows: Antialzheimer activity in 5XFAD mouse assessed as number of pyroglutamate-3-modified positive plaques per FOV in cortex at 1200 ppm administered as rodent chow starting from 1.5 months and measured after 7 months by Thio-S staining based confocal microscopic analysis (reference value: 14 to 34). The series is classed as functional. The note with it: route po, time 5.5 months, 4015 h.

In series [14] the test system is Mus musculus. The series is described as follows: Antialzheimer activity in 5XFAD mouse assessed as amyloidbeta42 level in detergent insoluble cortex fraction measured per microgram protein at 1200 ppm administered as rodent chow starting from 1.5 months and measured after 4 months by ELISA (reference value: 184693 to 3485624 pg). The format is functional. The conditions noted are these: route po, time 2.5 months, 1825 h. The method in brief: (§1)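 PLX5622 at 1200 ppm in chow given to 5xFAD mice from 1.5 months to 4 or 7 months of age; cortex and thalamus homogenized in TPER (detergent-soluble), pellets re-homogenized in 70% formic acid and spun 100,000 g, 1 h, 4 °C (insoluble); protein by Bradford/Lowry; Aβ species measured by Meso Scale electrochemiluminescence immunoassay, normalized to protein; n = 7–8 per group at 7 months.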
(In general: An ELISA detects its analyte on a solid surface through an enzyme-linked reagent.)

The subject of series [15] is Mus musculus. The series is described as follows: Antialzheimer activity in 5XFAD mouse assessed as amyloidbeta42 level in detergent insoluble thalamus fraction measured per microgram protein at 1200 ppm administered as rodent chow starting from 1.5 months and measured after 4 months by ELISA (reference value: 181082 to 7435203 pg). The format is functional. The note with it: route po, time 2.5 months, 1825 h. The method in brief:
as §1

For series [16], the target named is T1, Macrophage colony-stimulating factor 1 receptor (Mus musculus). The series is described as follows: In vivo inhibition of CSF1R in wildtype mouse assessed as iron reactivity by measuring hemosiderin intensity of prussian blue staining in […] cortex at 1200 ppm administered as rodent chow starting from 1.5 months and measured after 7 months by confocal microscopic analysis (reference value: 0.059 to 2.835 a.u.). The series is classed as functional. The conditions noted are these: route po, time 5.5 months. The gist of the method: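 Wild-type or 5xFAD mice fed PLX5622 (1200 ppm) in AIN-76A chow from 1.5 months of age, examined in 4- and 7-month-old cohorts. Brain sections stained with a Prussian blue kit per kit instructions to detect iron deposits (microbleeds).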

A short description of series [17]: Effect on Ctsz gene expression in wild type mouse hippocampus at 1200 ppm administered as rodent chow starting from 1.5 months and measured after 7 months by RNA-Seq analysis (reference value: 13.821 to 22.84 RPKM). The format is functional. The conditions noted are these: route po, time 5.5 months, 4015 h.
In series [18] the test system is Mus musculus. The experiment in a line: Antialzheimer activity in 5XFAD mouse assessed as microglial elimination in brain at 1200 ppm administered as rodent chow by Thio-S staining based confocal microscopic analysis. The note with it: route po.

Chain of Ephrin type-A receptor 8 (P29322 whole entry): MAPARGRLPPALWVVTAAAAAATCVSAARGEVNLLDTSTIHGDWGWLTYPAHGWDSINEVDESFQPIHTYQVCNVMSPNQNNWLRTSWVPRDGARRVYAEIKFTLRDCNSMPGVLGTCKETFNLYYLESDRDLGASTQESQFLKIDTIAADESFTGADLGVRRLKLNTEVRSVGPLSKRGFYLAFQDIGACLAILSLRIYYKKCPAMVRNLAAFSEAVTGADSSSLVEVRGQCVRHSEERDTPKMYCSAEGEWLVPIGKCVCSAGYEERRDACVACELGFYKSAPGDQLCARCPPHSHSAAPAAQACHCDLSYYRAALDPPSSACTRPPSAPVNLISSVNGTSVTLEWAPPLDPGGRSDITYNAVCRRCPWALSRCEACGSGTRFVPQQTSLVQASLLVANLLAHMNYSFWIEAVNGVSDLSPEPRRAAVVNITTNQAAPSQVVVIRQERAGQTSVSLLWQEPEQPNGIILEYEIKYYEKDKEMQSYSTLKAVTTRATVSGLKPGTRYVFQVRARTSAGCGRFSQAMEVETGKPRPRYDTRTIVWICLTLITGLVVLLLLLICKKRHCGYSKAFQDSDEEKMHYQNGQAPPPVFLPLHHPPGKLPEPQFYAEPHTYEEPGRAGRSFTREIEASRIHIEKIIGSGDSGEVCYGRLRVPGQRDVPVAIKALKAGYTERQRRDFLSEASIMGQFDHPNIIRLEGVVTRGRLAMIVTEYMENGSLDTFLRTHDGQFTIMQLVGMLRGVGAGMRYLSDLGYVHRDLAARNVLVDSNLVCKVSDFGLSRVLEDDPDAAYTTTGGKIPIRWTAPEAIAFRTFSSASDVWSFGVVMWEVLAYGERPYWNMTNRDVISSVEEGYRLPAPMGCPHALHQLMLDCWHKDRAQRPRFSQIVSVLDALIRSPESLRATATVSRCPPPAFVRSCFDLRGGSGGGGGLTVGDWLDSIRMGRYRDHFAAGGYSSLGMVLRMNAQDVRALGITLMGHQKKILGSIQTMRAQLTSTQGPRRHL

The compound `FC(F)(F)c1ccc(CNc2ccc(Cc3c[nH]c4ncc(Cl)cc34)cn2)cn1` [PEXIDARTINIB] gave a concentration at 2555 h in series [1] of 139 µM. Further, the inhibition entry in [2] is “Active”.
As to `COc1ncc(F)cc1CNc1ccc(Cc2c[nH]c3ncc(C)cc23)c(F)n1` [PLX-5622], the pIC50 (in series [3]; in [4]; in series [5]; against Ephrin type-A receptor 8; in series [6]; in series [7]) was less than 6.00 each time. Besides, the pIC50 in series [8] and in series [9] was less than 6.00 in each case. Besides, the clearance in series [10] was found to be 3 mL/min/kg. The Activity in the series with Mus musculus [11] amounted to 15; with Mus musculus [12], 7; with Mus musculus [13], 0; in the series with Mus musculus [14] it was 14098.06 pg; in the series with Mus musculus [15] it was 117968.4 pg; in series [17], 14.33 RPKM. The Flu intensity in [16] was 0.747 a.u. The result with Mus musculus [18] was Active.
